Results on two compounds are retold here after ChEMBL document CHEMBL1123663, “Double-headed haptens with pyrocatechol (poison ivy like) and methylene lactone functional groups: a search for skin-tolerance inducers” (1987).

Format in all cases: functional
The species entered for assay [1] is Cavia porcellus. Kind of assay: Open epicutaneous test for sensitization as average skin reaction in presence of bihapten 1 as sensitizer on guinea pigs; Value indicates number of animals. Put shortly: (§1)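 Female Himalayan spotted guinea pigs (300–500 g) sensitized with three intradermal nuchal injections (0.1 mL) on alternate days of the hapten (2.5% w/v) emulsified 1:1 in Freund's complete adjuvant/saline. Elicitation by open epicutaneous test with the hapten at 2% w/v in 4:1 acetone/olive oil. Eight animals per group, with FCA-treated controls. Average skin reaction is the sum of test scores divided by the number of animals tested.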

The species named for assay [2] is Cavia porcellus. Kind of assay: Open epicutaneous test for sensitization as average skin reaction in presence of lactone 8 (pretreated with bihapten 1) as sensitizer on guinea pigs; Value indicates number of animals. The procedure, abridged: as §1
Assay [3] is filed under the species Cavia porcellus. Kind of assay: Open epicutaneous test for sensitization as average skin reaction in presence of lactone 8 as sensitizer on guinea pigs; Value indicates number of animals. Put shortly: as §1
Assay [4] is filed under the species Cavia porcellus. The experiment in a line: Open epicutaneous test for sensitization in presence of bihapten 1 as sensitizer on guinea pigs as number of positive animals responded. The procedure, abridged:
as §1

Assay [5] is filed under the species Cavia porcellus. The experiment in a line: Open epicutaneous test for sensitization in presence of lactone 8 (pretreated with bihapten 1) as sensitizer on guinea pigs as number of positive animals responded. Put shortly:
as §1

The species entered for assay [6] is Cavia porcellus. Kind of assay: Open epicutaneous test for sensitization in presence of lactone 8 as sensitizer on guinea pigs as number of positive animals responded. The procedure, abridged: as §1
For assay [7], the species on record is Cavia porcellus. The experiment in a line: Open epicutaneous test for sensitization in presence of bihapten 1 as sensitizer on guinea pigs with skin intensity test scale (definite erythema covering the whole test area); Value indicates number of animals. The procedure, abridged:
as §1

For assay [8], the species on record is Cavia porcellus. Kind of assay: Open epicutaneous test for sensitization in presence of bihapten 1 as sensitizer on guinea pigs with skin intensity test scale (erythema plus swelling going well beyond the); Value indicates number of animals. Put shortly: as §1
The species entered for assay [9] is Cavia porcellus. Kind of assay: Open epicutaneous test for sensitization in presence of bihapten 1 as sensitizer on guinea pigs with skin intensity test scale (slight erythema not covering the whole test area); Value indicates number of animals. The procedure, abridged: as §1
For assay [10], the species on record is Cavia porcellus. The experiment in a line: Open epicutaneous test for sensitization in presence of lactone 8 (pretreated with bihapten 1)as sensitizer on guinea pigs with skin intensity test scale (definite erythema covering the whole test area); Value indicates number of animals. Put shortly:
as §1

The species named for assay [11] is Cavia porcellus. Kind of assay: Open epicutaneous test for sensitization in presence of lactone 8 (pretreated with bihapten 1)as sensitizer on guinea pigs with skin intensity test scale (erythema plus swelling going well beyond); Value indicates number of animals. Put shortly:
as §1

Assay [12] is filed under the species Cavia porcellus. Kind of assay: Open epicutaneous test for sensitization in presence of lactone 8 (pretreated with bihapten 1)as sensitizer on guinea pigs with skin intensity test scale (erythema plus swelling of the test area). Put shortly: as §1
The species entered for assay [13] is Cavia porcellus. Kind of assay: Open epicutaneous test for sensitization in presence of lactone 8 (pretreated with bihapten 1)as sensitizer on guinea pigs with skin intensity test scale (no reaction); Value indicates number of animals. The procedure, abridged:
as §1

For assay [14], the species on record is Cavia porcellus. Kind of assay: Open epicutaneous test for sensitization in presence of lactone 8 as sensitizer on guinea pigs with skin intensity test scale (definite erythema covering the whole test area); Value indicates number of animals. The procedure, abridged: as §1
The species entered for assay [15] is Cavia porcellus. The experiment in a line: Open epicutaneous test for sensitization in presence of lactone 8 as sensitizer on guinea pigs with skin intensity test scale (erythema plus swelling going well beyond); Value indicates number of animals. Put shortly:
as §1

The species entered for assay [16] is Cavia porcellus. The experiment in a line: Open epicutaneous test for sensitization in presence of lactone 8 as sensitizer on guinea pigs with skin intensity test scale (erythema plus swelling of the test area); Value indicates number of animals. Put shortly:
as §1

The species entered for assay [17] is Cavia porcellus. Kind of assay: Open epicutaneous test for sensitization in presence of lactone 8 as sensitizer on guinea pigs with skin intensity test scale (slight erythema not covering the whole test area); Value indicates number of animals. The procedure, abridged:
as §1

The species entered for assay [18] is Cavia porcellus. Kind of assay: Open epicutaneous test for sensitization in presence of lactone 8 as sensitizer on guinea pigs with skin intensity test scale (no reaction); Value indicates number of animals. Put shortly: as §1
The species named for assay [19] is Cavia porcellus. The experiment in a line: Open epicutaneous test for sensitization in presence of bihapten 1 as sensitizer on guinea pigs with skin intensity test scale (erythema plus swelling of the test area); Value indicates number of animals. Put shortly: as §1
For assay [20], the species on record is Cavia porcellus. Kind of assay: Open epicutaneous test for sensitization in presence of bihapten 1 as sensitizer on guinea pigs with skin intensity test scale (no reaction); Value indicates number of animals. Put shortly: as §1
For assay [21], the species on record is Cavia porcellus. Kind of assay: Open cutaneous test for sensitization in presence of lactone 8 (pretreated with bihapten 1)as sensitizer on guinea pigs with skin intensity test scale (slight erythema not covering the whole test area); Value indicates number of animals. Put shortly: as §1
The species named for assay [22] is Cavia porcellus. The experiment in a line: Open epicutaneous test for sensitization in presence of lactone 8 (pretreated with bihapten 1) as sensitizer on guinea pigs with skin intensity test scale (definite erythema covering the whole test area); Value indicates number of animals. The procedure, abridged: as §1
The species named for assay [23] is Cavia porcellus. The experiment in a line: Open epicutaneous test for sensitization in presence of lactone 8 (pretreated with bihapten 1) as sensitizer on guinea pigs with skin intensity test scale (erythema plus swelling going well beyond); Value indicates number of animals. The procedure, abridged:
as §1

For assay [24], the species on record is Cavia porcellus. Kind of assay: Open epicutaneous test for sensitization in presence of bihapten 1 as sensitizer on guinea pigs with skin intensity test scale (erythema plus swelling going well beyond); Value indicates number of animals. The procedure, abridged:
as §1

For assay [25], the species on record is Cavia porcellus. Kind of assay: Open epicutaneous test for sensitization in presence of lactone 8 (pretreated with bihapten 1) as sensitizer on guinea pigs with skin intensity test scale (erythema plus swelling of the test area); Value indicates number of animals. The procedure, abridged:
as §1

The species entered for assay [26] is Cavia porcellus. The experiment in a line: Open epicutaneous test for sensitization in presence of lactone 8 (pretreated with bihapten 1) as sensitizer on guinea pigs with skin intensity test scale (no reaction); Value indicates number of animals. Put shortly:
as §1

For assay [27], the species on record is Cavia porcellus. The experiment in a line: Open epicutaneous test for sensitization in presence of lactone 8 (pretreated with bihapten 1) as sensitizer on guinea pigs with skin intensity test scale (slight erythema not covering the whole test area); Value indicates number of animals. The procedure, abridged:
as §1

The species named for assay [28] is Cavia porcellus. The experiment in a line: Open cutaneous test for sensitization in presence of lactone 8 as sensitizer on guinea pigs with skin intensity test scale (definite erythema covering the whole test area); Value indicates number of animals. Put shortly:
as §1

For assay [29], the species on record is Cavia porcellus. Kind of assay: Open cutaneous test for sensitization in presence of lactone 8 as sensitizer on guinea pigs with skin intensity test scale (erythema plus swelling going well beyond); Value indicates number of animals. The procedure, abridged: as §1
The species entered for assay [30] is Cavia porcellus. The experiment in a line: Open cutaneous test for sensitization in presence of lactone 8 as sensitizer on guinea pigs with skin intensity test scale (erythema plus swelling of the test area); Value indicates number of animals. Put shortly:
as §1

For assay [31], the species on record is Cavia porcellus. Kind of assay: Open cutaneous test for sensitization in presence of lactone 8 as sensitizer on guinea pigs with skin intensity test scale (no reaction); Value indicates number of animals. Put shortly: as §1
The species entered for assay [32] is Cavia porcellus. The experiment in a line: Open cutaneous test for sensitization in presence of lactone 8 as sensitizer on guinea pigs with skin intensity test scale (slight erythema not covering the whole test area); Value indicates number of animals. The procedure, abridged: as §1

Turning to `C=C1CC(CCCCCCCCCc2cccc(O)c2O)OC1=O` (configuration not stated), the “Average for skin reaction” value in assay [1] came out at 1; in assay [2], 1; in assay [3], 1.6. Moreover, the “No. of positive animals” value in assay [4], in assay [5] and in assay [6] was 8 each time. The Skin reaction is recorded as 8 in assay [7]; 0 in assay [8]; 0 in assay [9]; 8 in [10]; 0 in assay [11]; 0 in [12]. Besides, the Skin reaction is recorded as 0 in assay [13]; 3 in assay [14]; 0 in assay [15]; 5 in assay [16]; 0 in assay [17]; 0 in assay [18]. In addition, the Skin reaction in [19], in assay [20] and in assay [21] was 0 each time.

For the compound `C=C1CC(CCCCCCCCCc2cccc(OC)c2OC)OC1=O` (configuration not stated), the “Average for skin reaction” value is 0 in [1], 0.6 in assay [2] and 3 in assay [3]. Moreover, the “No. of positive animals” value in assay [4] came to 0; in assay [5], 8; in assay [6] it was 8. Moreover, the Skin reaction turned out to be 0 in [7]; 0 in [9]; 2 in assay [22]; 0 in assay [23]; 0 in assay [24]; 0 in assay [25]. The Skin reaction in assay [26] stood at 0; in [27], 6; in [19], 0; in assay [20], 0; in assay [28], 0; in assay [29], 8. Further, the Skin reaction in assay [30], in assay [31] and in assay [32] was 0 throughout.
